What was measured:
[1] = Toxicity against BALB/c mouse macrophages assessed as disrupted cells; assay type: functional, Macrophage
Leishmania donovani = assay: Antileishmanial activity against Leishmania donovani LD-1/MHOM/SD/00-1S in mouse peritoneal macrophages at 80 ug/mL after 48 hrs relative to control; assay type: functional
Outline: (§1)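 BALB/c peritoneal macrophages, 2 · 10⁵ cells per chamber in DMEM, held 2 h at 37 °C in 4% CO₂/air. They were then infected for 4 h with 8 · 10⁵ stationary-phase promastigotes in DMEM with 5% heat-inactivated FCS and antibiotics. After washing off free parasites, compound was added in quadruplicate for 48 h. Monolayers were methanol-fixed and Giemsa-stained, and amastigotes counted per 200 cells. Result is % growth inhibition versus untreated controls.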

Leishmania amazonensis = assay: Antileishmanial activity against Leishmania amazonensis MHOM/BR/75-josefa in mouse peritoneal macrophages at 80 ug/mL after 48 hrs relative to control; assay type: functional; outline: as §1
[2] = (§2) Toxicity against BALB/c mouse macrophages assessed as cell viability; assay type: functional, Macrophage; parameters: concentration or dose not given beside the values
Macrophage = assay: as §2; assay type: functional; parameters: concentration or dose not given beside the values

COc1ccc(C(=O)C(C)Sc2ccc(N)cc2)cc1OC (configuration not stated)
Activity [1]: >80%

COc1ccc(C(=O)C(C)Sc2ccc(C)cc2)cc1OC (configuration not stated)
inhibition at 80 µg/mL (Leishmania donovani): 100%
inhibition at 80 µg/mL (Leishmania amazonensis): 100%

CC(=O)O[C@H](c1ccccc1)[C@H](C)Sc1ccc(Cl)cc1 (relative stereo)
Activity [2]: >80%
inhibition at 80 µg/mL (Leishmania donovani): 0%
inhibition at 80 µg/mL (Leishmania amazonensis): 0%

COc1ccc([C@@H](O)[C@H](C)Sc2ccc(C)cc2)cc1OC (relative stereo)
Activity [2]: >80%
inhibition at 80 µg/mL (Leishmania donovani): 0%
inhibition at 80 µg/mL (Leishmania amazonensis): 40.6%

CC(C(=O)c1ccccc1)[S+]([O-])c1ccc(Cl)cc1 (configuration not stated)
Activity [2]: >80%
inhibition at 80 µg/mL (Leishmania donovani): 0%
inhibition at 80 µg/mL (Leishmania amazonensis): 20.7%

CC(C(=O)c1ccccc1)S(=O)(=O)c1ccc(Cl)cc1 (configuration not stated)
Activity [2]: >80%
inhibition at 80 µg/mL (Leishmania donovani): 0%
inhibition at 80 µg/mL (Leishmania amazonensis): 0%

COc1ccc(C(=O)C(C)Oc2c(OC)cccc2OC)cc1OC (configuration not stated)
Activity [2]: >80%
inhibition at 80 µg/mL (Leishmania donovani): 49.9%
inhibition at 80 µg/mL (Leishmania amazonensis): 37.9%

COc1ccc(C(=O)COc2ccc(Cl)cc2)cc1OC
Activity [2]: >80%
inhibition at 80 µg/mL (Leishmania donovani): 0%
inhibition at 80 µg/mL (Leishmania amazonensis): 17.7%

Cc1ccc(SC(C)C(=O)c2ccccc2)cc1 (configuration not stated)
Activity [1]: >80%

O=C(COc1ccccc1)c1ccccc1
Activity [2]: >80%
inhibition at 80 µg/mL (Leishmania donovani): 40%
inhibition at 80 µg/mL (Leishmania amazonensis): 44%

C[C@H](Sc1ccc(Cl)cc1)[C@H](O)c1ccccc1 (relative stereo)
Activity [2]: >80%
inhibition at 80 µg/mL (Leishmania donovani): 45.2%
inhibition at 80 µg/mL (Leishmania amazonensis): 50.6%

CC(Sc1ccccc1)C(=O)c1ccccc1 (configuration not stated)
Activity [2]: >80%
inhibition at 80 µg/mL (Leishmania donovani): 70.2%
inhibition at 80 µg/mL (Leishmania amazonensis): 78.1%

C/C=C/c1ccc(OC(C)C(=O)c2ccc(OC)c(OC)c2)c(OC)c1 (configuration not stated)
Activity [2]: >80%
inhibition at 80 µg/mL (Leishmania donovani): 50%
inhibition at 80 µg/mL (Leishmania amazonensis): 34.2%

COc1ccc([C@@H](O)[C@H](C)Sc2ccc(Cl)cc2)cc1OC (relative stereo)
Activity [2]: >80%
inhibition at 80 µg/mL (Leishmania donovani): 0%
inhibition at 80 µg/mL (Leishmania amazonensis): 36.1%

COc1ccc(C(=O)C(C)Sc2ccc(Cl)cc2)cc1OC (configuration not stated)
Activity [2]: >80%
inhibition at 80 µg/mL (Leishmania donovani): 22%
inhibition at 80 µg/mL (Leishmania amazonensis): 63.3%

MEGLUMINE ANTIMONATE
Activity (Macrophage): > 80%
inhibition (Leishmania donovani): 26%
inhibition (Leishmania amazonensis): 28.2%

O=C(CSc1ccc(Cl)cc1)c1ccccc1
Activity [2]: >80%
inhibition at 80 µg/mL (Leishmania donovani): 37.2%
inhibition at 80 µg/mL (Leishmania amazonensis): 38.8%

O=C(CSc1ccc(Cl)cc1)c1ccc(Cl)cc1
Activity [2]: >80%
inhibition at 80 µg/mL (Leishmania donovani): 0%
inhibition at 80 µg/mL (Leishmania amazonensis): 50.5%

CSc1ccccc1OCC(=O)c1ccc(Cl)cc1
Activity [2]: >80%
inhibition at 80 µg/mL (Leishmania donovani): 5.8%
inhibition at 80 µg/mL (Leishmania amazonensis): 8.8%

COc1ccc(C(=O)C(C)Sc2ccccc2)cc1OC (configuration not stated)
Activity [1]: >80%

CC(Sc1ccc(Cl)cc1)C(=O)c1ccccc1 (configuration not stated)
Activity [2]: >80%
inhibition at 80 µg/mL (Leishmania donovani): 94.1%
inhibition at 80 µg/mL (Leishmania amazonensis): 100%

CC(Sc1ccc(N)cc1)C(=O)c1ccccc1 (configuration not stated)
Activity [2]: >80%
inhibition at 80 µg/mL (Leishmania donovani): 28.8%
inhibition at 80 µg/mL (Leishmania amazonensis): 0%

COc1ccc(C(=O)C(C)S(=O)(=O)c2ccc(C)cc2)cc1OC (configuration not stated)
Activity [2]: >80%
inhibition at 80 µg/mL (Leishmania donovani): 0%
inhibition at 80 µg/mL (Leishmania amazonensis): 7%

— ChEMBL document CHEMBL1137535, “Structure-activity relationship of antileishmanials neolignan analogues” (2007)
